Measurements reported in ChEMBL document CHEMBL4665829, “Synthesis, Structure-Activity Relationship, and Antimalarial Efficacy of 6-Chloro-2-arylvinylquinolines” (J Med Chem, 2020).
The source made the active and inactive calls. The rule behind the calls is not given here.

tested on: not listed separately; test: Intrinsic clearance in mouse liver microsomes assessed as parent compound at 1 uM after 60 mins in presence of NADPH by LC-MS analysis; assay type: ADME, Microsome; settings: not given
Procedure, shortened: (§1)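 Mouse liver microsomes (0.5 mg/mL final protein) in 0.1 M phosphate, pH 7.4, with compound at 1 μM, 37 °C with shaking. Aliquots were quenched in cold acetonitrile and centrifuged; LC–MS gave parent peak area at 60 min relative to 0 min.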

| Compound | CLH [µL/min/mg] |
| --- | --- |
| Fc1ccc(/C=C/c2cc(NCc3ccccn3)c3cc(Cl)ccc3n2)cc1 | 21.2 |
| FC(F)(F)c1ccc(/C=C/c2cc(NCCCCN3CCOCC3)c3cc(Cl)ccc3n2)cc1 | 21.4 |
| CN1CCN(CCNc2cc(/C=C/c3ccc(F)cc3)nc3ccc(Cl)cc23)CC1 | 23 |
| CCN(CC)CCCC(C)Nc1cc(/C=C/c2ccc([N+](=O)[O-])cc2)nc2ccc(OC)cc12 (centres undefined) | 33.4 |
| Clc1ccc2nc(/C=C/c3ccncc3)cc(NCCCCN3CCOCC3)c2c1 | 96.2 |

tested on: not listed separately; test: Half life in mouse liver microsomes at 1 uM after 60 mins in presence of NADPH by LC-MS analysis; assay type: ADME, Microsome; settings: 1 h; procedure, shortened: as §1

| Compound | t1/2 [min] |
| --- | --- |
| Fc1ccc(/C=C/c2cc(NCc3ccccn3)c3cc(Cl)ccc3n2)cc1 | 65.3 |
| FC(F)(F)c1ccc(/C=C/c2cc(NCCCCN3CCOCC3)c3cc(Cl)ccc3n2)cc1 | 64.9 |
| CN1CCN(CCNc2cc(/C=C/c3ccc(F)cc3)nc3ccc(Cl)cc23)CC1 | 60.3 |
| Clc1ccc2nc(/C=C/c3ccncc3)cc(NCCCCN3CCOCC3)c2c1 | 14.4 |

tested on: Plasmodium berghei; test: Antiplasmodial activity against Plasmodium berghei ANKA expressing luciferase infected in Swiss Webster mouse at 100 mg/kg, po for 5 days using monophosphate salt form of compound by luminescence based assay; assay type: functional, organism-based; settings: time 5.0 day
Procedure, shortened: (§2)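 Female Swiss Webster mice got 10³ RBC infected with luciferase-expressing P. berghei ANKA. From 48 h post-infection, groups of five were gavaged once daily for 5 days in 2% methylcellulose/0.5% Tween 80, against a vehicle control. On day 7, mice received 150 mg/kg D-luciferin in PBS, and bioluminescence was imaged by IVIS as a measure of parasite load.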

| Compound | Activity |
| --- | --- |
| CN1CCN(CCNc2cc(/C=C/c3ccc(F)cc3)nc3ccc(Cl)cc23)CC1 | Active |

tested on: not listed separately; test: Half life in mouse liver microsomes after 60 mins in presence of NADPH by LC-MS analysis; assay type: ADME, Microsome; settings: not given

| Compound | half-life [min] |
| --- | --- |
| CCN(CC)CCCC(C)Nc1cc(/C=C/c2ccc([N+](=O)[O-])cc2)nc2ccc(OC)cc12 (centres undefined) | 56.2 |

tested on: Plasmodium falciparum; test: Antiplasmodial activity against late trophozoite synchronized chloroquine-resistant Plasmodium falciparum Dd2 reduction in microbial growth at 5 times of EC50 after 12 hrs by Giemsa staining-based microscopic analysis; assay type: functional, organism-based; settings: not given
Procedure, shortened: (§3)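 Dd2 cultures tightly synchronized by magnetic separation and sorbitol were dosed at 5 × EC50 at 6, 18, 30 or 42 h post-invasion. Controls: DHA 50 nM, atovaquone 6.6 nM, DMSO 0.1%. Sampled every 12 h for Giemsa thin smears and for flow cytometry: glutaraldehyde/paraformaldehyde fixation, Triton permeabilization, RNAse, 500 nM YOYO-1, 500,000 events/sample. Three independent biological replicates.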

| Compound | Activity |
| --- | --- |
| CN1CCN(CCNc2cc(/C=C/c3ccc(F)cc3)nc3ccc(Cl)cc23)CC1 | Active |

tested on: not listed separately; test: Stability of compound in mouse liver microsomes assessed as parent compound remaining after 60 mins in presence of NADPH by LC-MS analysis; assay type: ADME, Microsome; settings: read-out: Stabilty

| Compound | remaining at 1 h [%] |
| --- | --- |
| CCN(CC)CCCC(C)Nc1cc(/C=C/c2ccc([N+](=O)[O-])cc2)nc2ccc(OC)cc12 (centres undefined) | 47.8 |

tested on: Plasmodium falciparum; test: Antiplasmodial activity against synchronous gametocyte late stage of Plasmodium falciparum 3D7 harboring luc7 incubated for 72 hrs by ONE-Glo luciferase assay; assay type: functional, organism-based; settings: 3D7, 72 h
Procedure, shortened: (§4)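 Gametocytes of P. falciparum 3D7 luc7 induced by nutrient starvation, cultured in heparin medium to remove asexual stages, Percoll-purified as early (II–III) or late (IV–V) stage. 50,000 gametocytes/well exposed 72 h to a 19-point gradient, 0.038 nM–10 μM. ONE-Glo luciferase read after 5 min. EC50 by nonlinear curve fit; three experiments.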

| Compound | EC50 [nM] |
| --- | --- |
| CN1CCN(CCNc2cc(/C=C/c3ccc(F)cc3)nc3ccc(Cl)cc23)CC1 | 2500 |

tested on: Plasmodium falciparum; test: Antiplasmodial activity against chloroquine-resistant Plasmodium falciparum Dd2 infected in human erythrocytes assessed as reduction in microbial growth after 72 hrs by SYBR green I staining based fluorescence assay; assay type: functional, organism-based; settings: Dd2, Erythrocyte
Procedure, shortened: (§5)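 SYBR Green I assay: twofold serial dilutions on P. falciparum cultures at 1% parasitemia, 1% hematocrit, 37 °C, 5% CO₂, 72 h, max 0.1% DMSO. DMSO and CQ as growth and inhibition controls. Plates frozen at −80 °C, thawed, lysed in Tris/saponin/EDTA/Triton buffer with 0.01% SYBR Green I, 1 h dark at room temperature. Fluorescence read at 485 ex/530 em. EC50 by nonlinear dose–response fit.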

| Compound | EC50 [nM] |
| --- | --- |
| Fc1ccc(/C=C/c2cc(NCc3ccccn3)c3cc(Cl)ccc3n2)cc1 | 156 |
| FC(F)(F)c1ccc(/C=C/c2cc(NCCCCN3CCOCC3)c3cc(Cl)ccc3n2)cc1 | 30.7 |
| CN1CCN(CCNc2cc(/C=C/c3ccc(F)cc3)nc3ccc(Cl)cc23)CC1 | 15.3 |
| CCN(CC)CCCC(C)Nc1cc(/C=C/c2ccc([N+](=O)[O-])cc2)nc2ccc(OC)cc12 (centres undefined) | 67 |
| Clc1ccc2nc(/C=C/c3ccncc3)cc(NCCCCN3CCOCC3)c2c1 | 9.9 |

tested on: not listed separately; test: Resistant index, ratio of EC50 for antiplasmodial activity against chloroquine-resistant Plasmodium falciparum Dd2 to antiplasmodial activity against chloroquine-sensitive Plasmodium falciparum 3D7; assay type: functional; settings: not given

| Compound | Ratio EC50 |
| --- | --- |
| Fc1ccc(/C=C/c2cc(NCc3ccccn3)c3cc(Cl)ccc3n2)cc1 | 0.6 |
| FC(F)(F)c1ccc(/C=C/c2cc(NCCCCN3CCOCC3)c3cc(Cl)ccc3n2)cc1 | 0.4 |
| CN1CCN(CCNc2cc(/C=C/c3ccc(F)cc3)nc3ccc(Cl)cc23)CC1 | 1 |
| CCN(CC)CCCC(C)Nc1cc(/C=C/c2ccc([N+](=O)[O-])cc2)nc2ccc(OC)cc12 (centres undefined) | 0.6 |
| Clc1ccc2nc(/C=C/c3ccncc3)cc(NCCCCN3CCOCC3)c2c1 | 0.5 |

tested on: Hemozoin; test: Inhibition of beta-hematin formation after 16 hrs by inverted microscopic analysis; settings: dose microM 12.5-200, time 16.0 hrs
Procedure, shortened: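 Hemin (2 mM stock in 0.1 M NaOH; 100 μM final), propionate buffer pH 5.2 and sonicated phosphatidylcholine were incubated with a compound concentration series for 16 h at 37 °C with gentle shaking. Crystals were imaged by inverted microscope before quenching with 7.5% SDS in bicarbonate, pH 9.1. Free hemin was measured at 405 nm against a 0–16 μM calibration. Three independent experiments.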

| Compound | inhibition |
| --- | --- |
| CN1CCN(CCNc2cc(/C=C/c3ccc(F)cc3)nc3ccc(Cl)cc23)CC1 | Dose-dependent effect |

tested on: Plasmodium berghei; test: Antiplasmodial activity against Plasmodium berghei ANKA expressing luciferase infected in Swiss Webster mouse at 25 mg/kg, po for 5 days using monophosphate salt form of compound by luminescence based assay; assay type: functional, organism-based; settings: time 5.0 day; procedure, shortened: as §2

| Compound | Activity |
| --- | --- |
| CN1CCN(CCNc2cc(/C=C/c3ccc(F)cc3)nc3ccc(Cl)cc23)CC1 | inactive |

tested on: HepG2; test: Cytotoxicity against human HepG2 cells assessed as reduction in cell viability after 48 hrs by MTS assay; assay type: cell-based; settings: HepG2, 48 h
Procedure, shortened: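 HepG2 cells were seeded at 2250 per well and grown 24 h at 37 °C, 5% CO₂. Serial dilutions starting at 25 μM were added for a further 48 h. MTS was then added for 3 h at 37 °C and absorbance read at 490 nm. EC₅₀ came from nonlinear dose–response fits.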

| Compound | EC50 [nM] |
| --- | --- |
| Fc1ccc(/C=C/c2cc(NCc3ccccn3)c3cc(Cl)ccc3n2)cc1 | 19800 |
| FC(F)(F)c1ccc(/C=C/c2cc(NCCCCN3CCOCC3)c3cc(Cl)ccc3n2)cc1 | 10200 |
| CN1CCN(CCNc2cc(/C=C/c3ccc(F)cc3)nc3ccc(Cl)cc23)CC1 | 3200 |
| CCN(CC)CCCC(C)Nc1cc(/C=C/c2ccc([N+](=O)[O-])cc2)nc2ccc(OC)cc12 (centres undefined) | 7020 |
| Clc1ccc2nc(/C=C/c3ccncc3)cc(NCCCCN3CCOCC3)c2c1 | 5670 |

tested on: Plasmodium falciparum; test: Parasiticidal activity against chloroquine-resistant Plasmodium falciparum Dd2 infected in RBC assessed as reduction in parasitemia at 5 times of EC50 incubated for 6 to 48 hrs followed by compound washout and then incubated for 96 hrs by Giemsa staining based microscopic analysis; assay type: functional, organism-based; settings: time hrs 6-48
Procedure, shortened: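 Controls: 0.15% DMSO, DHA 50 nM, atovaquone 6.6 nM. Drug removed by three RPMI washes, then parasitemia followed daily for 96 h by Giemsa thin smears. Three independent biological replicates.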

| Compound | Activity |
| --- | --- |
| CN1CCN(CCNc2cc(/C=C/c3ccc(F)cc3)nc3ccc(Cl)cc23)CC1 | Active |

tested on: not listed separately; test: Selectivity index, ratio of EC50 for cytotoxicity against human HepG2 cells to antiplasmodial activity against chloroquine-resistant Plasmodium falciparum Dd2; assay type: toxicity, cell-based; settings: read-out: Ratio EC50

| Compound | selectivity ratio |
| --- | --- |
| Fc1ccc(/C=C/c2cc(NCc3ccccn3)c3cc(Cl)ccc3n2)cc1 | 127 |
| FC(F)(F)c1ccc(/C=C/c2cc(NCCCCN3CCOCC3)c3cc(Cl)ccc3n2)cc1 | 332 |
| CN1CCN(CCNc2cc(/C=C/c3ccc(F)cc3)nc3ccc(Cl)cc23)CC1 | 209 |
| CCN(CC)CCCC(C)Nc1cc(/C=C/c2ccc([N+](=O)[O-])cc2)nc2ccc(OC)cc12 (centres undefined) | 105 |
| Clc1ccc2nc(/C=C/c3ccncc3)cc(NCCCCN3CCOCC3)c2c1 | 561 |

tested on: Plasmodium falciparum; test: Antiplasmodial activity against chloroquine-sensitive Plasmodium falciparum 3D7 infected in human erythrocytes assessed as reduction in microbial growth after 72 hrs by SYBR green I staining based fluorescence assay; assay type: functional, organism-based; settings: 3D7, Erythrocyte; procedure, shortened: as §5

| Compound | EC50 [nM] |
| --- | --- |
| Fc1ccc(/C=C/c2cc(NCc3ccccn3)c3cc(Cl)ccc3n2)cc1 | 248 |
| FC(F)(F)c1ccc(/C=C/c2cc(NCCCCN3CCOCC3)c3cc(Cl)ccc3n2)cc1 | 73.8 |
| CN1CCN(CCNc2cc(/C=C/c3ccc(F)cc3)nc3ccc(Cl)cc23)CC1 | 15.7 |
| CCN(CC)CCCC(C)Nc1cc(/C=C/c2ccc([N+](=O)[O-])cc2)nc2ccc(OC)cc12 (centres undefined) | 119 |
| Clc1ccc2nc(/C=C/c3ccncc3)cc(NCCCCN3CCOCC3)c2c1 | 20.8 |

tested on: not listed separately; test: Stability of compound in mouse liver microsomes assessed as parent compound remaining at 1 uM after 60 mins in presence of NADPH by LC-MS analysis; assay type: ADME, Microsome; settings: 1 h; procedure, shortened: as §1

| Compound | Stabilty [%] |
| --- | --- |
| Fc1ccc(/C=C/c2cc(NCc3ccccn3)c3cc(Cl)ccc3n2)cc1 | 52.9 |
| FC(F)(F)c1ccc(/C=C/c2cc(NCCCCN3CCOCC3)c3cc(Cl)ccc3n2)cc1 | 52.7 |
| CN1CCN(CCNc2cc(/C=C/c3ccc(F)cc3)nc3ccc(Cl)cc23)CC1 | 50.2 |
| CCN(CC)CCCC(C)Nc1cc(/C=C/c2ccc([N+](=O)[O-])cc2)nc2ccc(OC)cc12 (centres undefined) | 36.7 |
| Clc1ccc2nc(/C=C/c3ccncc3)cc(NCCCCN3CCOCC3)c2c1 | 5.6 |

tested on: Plasmodium falciparum; test: Antiplasmodial activity against late trophozoite synchronized chloroquine-resistant Plasmodium falciparum Dd2 reduction in microbial growth at 5 times of EC50 after 12 hrs by YOYO-1 staining-based flow cytometric analysis; assay type: functional, organism-based; settings: not given; procedure, shortened: as §3

| Compound | Activity |
| --- | --- |
| CN1CCN(CCNc2cc(/C=C/c3ccc(F)cc3)nc3ccc(Cl)cc23)CC1 | Active |

tested on: Plasmodium falciparum; test: Antiplasmodial activity against synchronous gametocyte early stage of Plasmodium falciparum 3D7 harboring luc7 incubated for 72 hrs by ONE-Glo luciferase assay; assay type: functional, organism-based; settings: 3D7, 72 h; procedure, shortened: as §4

| Compound | EC50 [nM] |
| --- | --- |
| CN1CCN(CCNc2cc(/C=C/c3ccc(F)cc3)nc3ccc(Cl)cc23)CC1 | 910 |
